Reference: PubChem BioAssay
Records with an inconclusive call do not appear.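 How the source made its calls, unless noted: active means viability at or below 27.92% in each of two runs, the all-compound median minus 4 SD; inconclusive means no clear call, values can overlap the other calls; inactive means the rest.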

What was measured:
[1] = OD615 S. cerevisiae growth inhibition, permissive medium, pilot counter-assay, permissive growth control for S. cerevisiae lifespan shortening project (AID 705;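 active means growth inhibition above 25% in both replicates, a cutoff set 3 SD above the mean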); conditions: OD615, 24 h, at 10 µM, stronger effect = higher value
Method in brief: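 assay system = Saccharomyces cerevisiae strain carrying genetically modified DeaD replicative-lifespan system | medium = SC raffinose/galactose permissive medium | dosing = 10 µM single dose, 0.25% DMSO | schedule = 24 h compound exposure at 30 °C after 4 h pre-growth | measured by = OD at 615 nm | read-out basis = growth inhibition from lowered OD615 after 24 h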

[2] = Restrictive medium S. cerevisiae growth inhibition, OD615, pilot screen of yeast lifespan reduction project, restrictive growth control (AID 706;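 active means growth inhibition above a set limit, 3 SD over mean compound inhibition, in both replicates, cut at about 43% in these data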;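 further: modified DeaD lifespan yeast strain shifted to restrictive glucose medium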); conditions: OD615, 48 h, at 10 µM, stronger effect = higher value
Method in brief: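 Buffer or medium: CSMM-D glucose medium. Material: genetically modified Saccharomyces cerevisiae, DeaD replicative lifespan assay strain. Times: 48 h compound exposure at 30 °C. Measured by: optical density at 615 nm.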

[3] = viability gain of MRP-1-high H69AR cells under doxorubicin, pilot screen, MRP-1 activator project, CellTiter-Glo, duplicate (AID 807;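 active means viability increase at or above a cutoff of the median across tested compounds plus 3 SD, cut at about 8.5% in these data, passing the limit was not always enough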;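 further: compound pretreatment 18-22 h then 72 h combined with doxorubicin; 0% = doxorubicin alone and 100% = vehicle without doxorubicin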); conditions: H69AR viability with doxorubicin, CellTiter-Glo luminescence; at 10 µM; stronger effect = higher value
[4] = growth suppression of beta-catenin knockout HCT116, pilot screen, human colon tumor cells (AID 823;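 active means cell viability at or below a set limit in both duplicate runs, the limit being the all-compound median minus 4 SD, cut at about 23% in these data, passing the limit was not always enough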;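 further: 0% = wells killed by 20 µM Hyamine and 100% = untreated DMSO cell wells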); conditions: CellTiter-Glo, 60 h, at 10 µM, stronger effect = lower value
[5] = growth suppression of PTEN-deleted HCT116, pilot screen, cell-based, HCT116 clonal line, CellTiter-Glo (AID 824); conditions: 60 h, at 10 µM, stronger effect = lower value;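 further: 0% = 20 µM Hyamine control and 100% = vehicle cell control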
[6] = inhibitors of the yeast RAM network, pilot screen, dse1pr::URA3 reporter, 5-FOA selection (AID 869;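 active means inhibition over a set limit, the all-compound mean plus 3 SD, in both replicate runs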;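 further: 0% = DMSO wells with no growth and 100% = 10 µM 1-NA-PP1 with full growth; RAM network block rescues cells from 5-FOA so hits raise OD615 growth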); conditions: S. cerevisiae dse1pr::URA3 5-FOA growth, OD615, 2 d; at 10 µM; stronger effect = higher value; strain carries analog-sensitive mutant Cbk1 kinase
[7] = RAM signaling pathway blockade in yeast – S. cerevisiae, Pdr1DBD-CYC8 efflux-inhibited sensitized strain, primary screen (AID 1298;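 active means RAM network inhibition above 8.4% in each of two replicates, 3 SD over the compound average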;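 further: 0% = DMSO untreated cells without growth and 100% = 10 µM 1-NA-PP1 full growth; higher means more yeast growth rescued from 5-FOA killing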); conditions: S. cerevisiae cbk1-as DSE1-URA3 strain, 5-FOA growth OD615, 2 d; at 50 µM; stronger effect = higher value

CC1=CC(C)(C)N(C(=O)CSc2nccn2C)c2cc(C)ccc21
inactive: growth inhibition [1] -12.3% | growth inhibition [2] -6.42% | viability increase [3] -3.04% | viability [4] 84.6% | viability [5] 84% | inhibition [6] 1.09% | RAM network inhibition [7] 0.77%

COc1ccc(S(=O)(=O)Cc2ccc(C(=O)NCc3ccc(F)cc3)o2)cc1
inactive: growth inhibition [1] -13.6% | growth inhibition [2] -14.1% | viability increase [3] -0.39% | viability [4] 92.2% | viability [5] 87.5% | inhibition [6] 0.735% | RAM network inhibition [7] 2.4%

Cc1nn(C)c(C)c1NS(=O)(=O)c1ccccc1
inactive: growth inhibition [1] -9.1% | growth inhibition [2] -6.73% | viability increase [3] -0.34% | viability [4] 98% | viability [5] 88.4% | inhibition [6] 0.545% | RAM network inhibition [7] 6.15%

CCOC(=O)C1=C(C)Nc2nc(SCc3cccnc3)nn2C1c1ccc(OC)cc1 (stereo unspecified)
inactive: growth inhibition [1] -6.41% | growth inhibition [2] 2.46% | viability increase [3] -2.64% | viability [4] 98.7% | viability [5] 89% | inhibition [6] 0.58% | RAM network inhibition [7] 4.49%

Cc1c(C(=O)NCC2CCCO2)sc2nc(-c3ccccc3)cn12 (stereo unspecified)
inactive: growth inhibition [1] 7.17% | growth inhibition [2] 8.27% | viability increase [3] 0.89% | viability [4] 109% | viability [5] 95.1% | inhibition [6] 0.15% | RAM network inhibition [7] 1.08%

C=C(C)CSc1nnc(-c2cccc(Cl)c2)n1N
inactive: growth inhibition [1] 3.94% | growth inhibition [2] 14.4% | viability increase [3] 0.23% | viability [4] 95.9% | viability [5] 91.5% | inhibition [6] 1.77% | RAM network inhibition [7] -0.48%

Cc1ccc(S(=O)(=O)N2CCN(Cc3ccccc3C(F)(F)F)CC2)cc1
inactive: growth inhibition [1] -12.5% | growth inhibition [2] -27.7% | viability increase [3] -1.45% | viability [4] 78% | viability [5] 82.8% | inhibition [6] 0.92% | RAM network inhibition [7] 3.06%

Cc1ccc(-c2nc(CS(=O)CC(=O)NCc3ccccc3)c(C)o2)cc1 (stereo unspecified)
inactive: growth inhibition [1] 2.69% | growth inhibition [2] -1.83% | viability increase [3] -2.84% | viability [4] 98.2% | viability [5] 89.5% | inhibition [6] 0.175% | RAM network inhibition [7] 6.78%

CC1(C)CC(=O)c2sc(NC(=O)c3ccco3)nc2C1
inactive: growth inhibition [1] -15% | growth inhibition [2] -0.525% | viability increase [3] -2.54% | viability [4] 94.2% | viability [5] 84.1% | inhibition [6] 0.735% | RAM network inhibition [7] 2.58%

O=C(NC(=O)c1ccccc1)OCC(F)(F)F
inactive: growth inhibition [1] -6.06% | growth inhibition [2] -1.48% | viability increase [3] 0.71% | viability [4] 98.9% | viability [5] 103% | inhibition [6] 0.34% | RAM network inhibition [7] 3.03%

Cc1ccc(-c2noc(CN(C(=O)c3cccc(Br)c3)C(C)C)n2)cc1
inactive: growth inhibition [1] 0.485% | growth inhibition [2] -2.63% | viability increase [3] 1.98% | viability [4] 92.5% | viability [5] 85.3% | inhibition [6] 2.58% | RAM network inhibition [7] 10%

O=C(NCC1CCCO1)NC1(C(F)(F)F)Oc2ccccc2O1 (stereo unspecified)
inactive: growth inhibition [1] -24.1% | growth inhibition [2] -16% | viability increase [3] -7.32% | viability [4] 60.8% | viability [5] 67.1% | inhibition [6] 1.9% | RAM network inhibition [7] 2.09%

COc1cc(C2C(C(=O)OC(C)C)=C(C)Nc3ncnn32)cc(OC)c1OC (stereo unspecified)
inactive: growth inhibition [1] -8.66% | growth inhibition [2] -10.4% | viability increase [3] -3.15% | viability [4] 100% | viability [5] 96.8% | inhibition [6] 1.19% | RAM network inhibition [7] 1.44%

COc1ccc(NC(=O)CCS(=O)(=O)c2cccc3nonc23)c(OC)c1
inactive: growth inhibition [1] -4.67% | growth inhibition [2] -11.7% | viability increase [3] -2.54% | viability [4] 96.2% | viability [5] 93.8% | inhibition [6] 0.51% | RAM network inhibition [7] 2.06%

C=CCn1c(=N)n(CC(O)COc2ccccc2OC)c2ccccc21 (stereo unspecified)
inactive: growth inhibition [1] -4.97% | growth inhibition [2] 0.15% | viability increase [3] -4.19% | viability [4] 73.9% | viability [5] 77.4% | inhibition [6] 1.92% | RAM network inhibition [7] 1.07%

CN(Cc1ccccc1)C(=O)CCC(=O)N(C)Cc1ccccc1
inactive: growth inhibition [1] -1.99% | growth inhibition [2] 4.61% | viability increase [3] -0.27% | viability [4] 103% | viability [5] 90.2% | inhibition [6] 0.97% | RAM network inhibition [7] -0.11%

Cc1cc(Nc2ccc(Br)c(C)c2)n2nc(C)nc2n1
inactive: growth inhibition [1] -8.54% | growth inhibition [2] 4.61% | viability increase [3] -6.94% | viability [4] 80.9% | viability [5] 84.9% | inhibition [6] 0.65% | RAM network inhibition [7] 6.84%

COC(=O)Cn1c(CCC(=O)O)ccc1-c1ccccc1
inactive: growth inhibition [1] -1.1% | growth inhibition [2] -4.95% | viability increase [3] -0.49% | viability [4] 102% | viability [5] 103% | inhibition [6] 0.12% | RAM network inhibition [7] 10.9%

Cc1nnc(NC(=O)CSc2nnc(Cc3cccn3C)n2C)s1
inactive: growth inhibition [1] -3.1% | growth inhibition [2] 24.4% | viability increase [3] -0.3% | viability [4] 98.8% | viability [5] 104% | inhibition [6] 0.91% | RAM network inhibition [7] 1.93%

Cc1cc(Nc2cc(C(=O)O)ccc2C)n2ncnc2n1
inactive: growth inhibition [1] 4.96% | growth inhibition [2] -2.32% | viability increase [3] 0.41% | viability [4] 95.9% | viability [5] 102% | inhibition [6] 0.71% | RAM network inhibition [7] 0.57%

CCc1ccc(C2CC(c3ccccc3Cl)Nc3nc(N)nn32)cc1 (stereo unspecified)
inactive: growth inhibition [1] 8.37% | growth inhibition [2] 26.1% | viability increase [3] -2.66% | viability [4] 95% | viability [5] 80.7% | inhibition [6] 0.86% | RAM network inhibition [7] 8.56%

CCOC(=O)N1CCN(c2c(Nc3ccc4c(c3)OCCO4)c(=O)c2=O)CC1
inactive: growth inhibition [1] 4.17% | growth inhibition [2] 4.07% | viability increase [3] -1.02% | viability [4] 105% | viability [5] 105% | inhibition [6] 1.1% | RAM network inhibition [7] 2.05%

COC(=O)c1ccc2c(c1)N(Cc1nc(-c3cccc(C)c3)oc1C)C(=O)C1CCCN21 (stereo unspecified)
inactive: growth inhibition [1] -13% | growth inhibition [2] -8.79% | viability increase [3] -2.37% | viability [4] 92% | viability [5] 84.3% | inhibition [6] 2.06% | RAM network inhibition [7] 5.71%

CCC(C)NC(=O)Cn1cc2c(n1)CCC(C)C2 (stereo unspecified)
inactive: growth inhibition [1] -6.78% | growth inhibition [2] 6.43% | viability increase [3] -1.54% | viability [4] 103% | viability [5] 97.3% | inhibition [6] 0.14% | RAM network inhibition [7] 0.42%

O=C(CC1CCCCC1)NCCCN1CCOCC1
inactive: growth inhibition [1] 1.88% | growth inhibition [2] -3.55% | viability increase [3] 1.14% | viability [4] 92% | viability [5] 102% | inhibition [6] 1.58% | RAM network inhibition [7] 1.38%

O=C(CSc1nc(-c2ccco2)cc(C(F)(F)F)n1)NC1CCCC1
inactive: growth inhibition [1] -9.81% | growth inhibition [2] 5.25% | viability increase [3] -0.46% | viability [4] 89.3% | viability [5] 89.5% | inhibition [6] 0.995% | RAM network inhibition [7] 1%

O=C(C1COc2ccccc2O1)N1CCn2c(nc3ccccc32)C1 (stereo unspecified)
inactive: growth inhibition [1] -13.1% | growth inhibition [2] -3.57% | viability increase [3] -2.64% | viability [4] 106% | viability [5] 92% | inhibition [6] 1.85% | RAM network inhibition [7] 4.61%

CC1(C)CC(=O)C2=C(C1)Nc1ccccc1NC2c1cccnc1 (stereo unspecified)
inactive: growth inhibition [1] 7.14% | growth inhibition [2] 1.02% | viability increase [3] -3.43% | viability [4] 96.1% | viability [5] 93.6% | inhibition [6] -0.195% | RAM network inhibition [7] 0.21%

Cc1cc(C)nc(SCC(=O)Oc2ccc3oc(=O)cc(C)c3c2)n1
inactive: growth inhibition [1] -15.6% | growth inhibition [2] -10.1% | viability increase [3] -3.67% | viability [4] 97% | viability [5] 95.4% | inhibition [6] 1.63% | RAM network inhibition [7] 3.39%

COc1ccccc1NC(=O)CCNC(=O)Cn1ccc2ccccc2c1=O
inactive: growth inhibition [1] -12.7% | growth inhibition [2] -11.8% | viability increase [3] -1.84% | viability [4] 96.6% | viability [5] 93.3% | inhibition [6] 0.74% | RAM network inhibition [7] 3.6%

O=C(c1cnccn1)N(c1ccccc1)C1(C(=O)NC2CCCCC2)CCCCC1
inactive: growth inhibition [1] -6.44% | growth inhibition [2] -1.08% | viability increase [3] -0.6% | viability [4] 96.9% | viability [5] 90.7% | inhibition [6] 1.06% | RAM network inhibition [7] 1.62%

O=C(Cc1cc(=O)[nH]c(=O)[nH]1)N1CCC(Cc2ccccc2)CC1
inactive: growth inhibition [1] 0.795% | growth inhibition [2] -5.47% | viability increase [3] -0.99% | viability [4] 96% | viability [5] 94.2% | inhibition [6] 1.33% | RAM network inhibition [7] 3.92%

c1ccc(N2CCN(c3ncnc4c3oc3ccccc34)CC2)cc1
inactive: growth inhibition [1] -16.2% | growth inhibition [2] 9.12% | viability increase [3] -0.47% | viability [4] 96% | viability [5] 100% | inhibition [6] -0.03% | RAM network inhibition [7] 8.18%
